The text below walks through data of ChEMBL document CHEMBL1122887, “Structure-activity studies on the N-terminal region of growth hormone releasing factor” (1985).

Calls of active or inactive are those of the source.

The test system of assay [1] is Rattus norvegicus. The experiment in a line: Percent growth hormone releasing activity in anesthetized rat relative to hpGRF (1-29)NH2. Type of assay: functional. In short, it runs like this: (§1)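 In pentobarbital-anesthetized male Charles River rats (6–9/group), two subcutaneous analogue doses and GRF(1-29)NH₂ reference doses were given. Plasma GH was measured by radioimmunoassay in jugular blood taken 15 min post-injection. Relative potency with 95% confidence limits came from a four-point assay design by Pugsley's method. Not active means no activity at the doses tested.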

Assay [2] has as its system Rattus norvegicus. Description: Percent growth hormone releasing activity in anesthetized rat relative to hpGRF (1-29)NH2; Not active. Type of assay: functional, organism-based. In short, it runs like this:
as §1

In assay [3] the test system is Rattus norvegicus. The experiment in a line: Effect on plasma growth hormone in anesthetized rat at a dose of 25 ug/100 g of body weight. In kind it is functional. In short, it runs like this:
(§2)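 Male Charles River rats (175–350 g) anesthetized with sodium pentobarbital (6 mg/100 g body wt); 30 min later, 6–9 per group received a single subcutaneous 0.5-mL injection of saline, GRF(1-29)NH₂ reference, or one of two analogue doses. Jugular vein blood was drawn 15 min post-injection, and plasma GH was measured by radioimmunoassay, reported as ng/mL ± SE.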

The test system of assay [4] is Rattus norvegicus. Description: Effect on plasma growth hormone in anesthetized rat at a dose of 5 ug/100 g of body weight. Type of assay: functional. The essentials: as §2

In assay [1], `CC[C@H](C)[C@H](NC(=O)[C@H](C)NC(=O)[C@H](CC(=O)O)NC(=O)[C@H](C)NC(=O)[C@H](Cc1ccc(O)cc1)NC(C)=O)C(=O)N[C@@H](Cc1ccccc1)C(=O)N[C@H](C(=O)N[C@@H](CC(N)=O)C(=O)N[C@@H](CO)C(=O)N[C@@H](Cc1ccc(O)cc1)C(=O)N[C@@H](CCCN=C(N)N)C(=O)N[C@@H](CCCCN)C(=O)N[C@H](C(=O)N[C@@H](CC(C)C)C(=O)NCC(=O)N[C@@H](CCC(N)=O)C(=O)N[C@@H](CC(C)C)C(=O)N[C@@H](CO)C(=O)N[C@@H](C)C(=O)N[C@@H](CCCN=C(N)N)C(=O)N[C@@H](CCCCN)C(=O)N[C@@H](CC(C)C)C(=O)N[C@@H](CC(C)C)C(=O)N[C@@H](CCC(N)=O)C(=O)N[C@@H](CC(=O)O)C(=O)N[C@H](C(=O)N[C@@H](CCSC)C(=O)N[C@@H](CO)C(=O)N[C@@H](CCCN=C(N)N)C(N)=O)[C@@H](C)CC)C(C)C)[C@@H](C)O` returned an Activity of 1224%.

On to `CC[C@H](C)[C@H](NC(=O)[C@H](C)NC(=O)[C@H](CC(=O)O)NC(=O)[C@@H](C)NC(=O)[C@@H](Cc1ccc(O)cc1)NC(C)=O)C(=O)N[C@@H](Cc1ccccc1)C(=O)N[C@H](C(=O)N[C@@H](CC(N)=O)C(=O)N[C@@H](CO)C(=O)N[C@@H](Cc1ccc(O)cc1)C(=O)N[C@@H](CCCN=C(N)N)C(=O)N[C@@H](CCCCN)C(=O)N[C@H](C(=O)N[C@@H](CC(C)C)C(=O)NCC(=O)N[C@@H](CCC(N)=O)C(=O)N[C@@H](CC(C)C)C(=O)N[C@@H](CO)C(=O)N[C@@H](C)C(=O)N[C@@H](CCCN=C(N)N)C(=O)N[C@@H](CCCCN)C(=O)N[C@@H](CC(C)C)C(=O)N[C@@H](CC(C)C)C(=O)N[C@@H](CCC(N)=O)C(=O)N[C@@H](CC(=O)O)C(=O)N[C@H](C(=O)N[C@@H](CCSC)C(=O)N[C@@H](CO)C(=O)N[C@@H](CCCN=C(N)N)C(N)=O)[C@@H](C)CC)C(C)C)[C@@H](C)O` (stereo in doubt; 7), for which, in assay [2], the result was inactive.

In the case of `CC[C@H](C)[C@H](NC(=O)[C@H](C)NC(=O)[C@H](CC(=O)O)NC(=O)[C@@H](C)NC(=O)[C@@H](Cc1ccc(O)cc1)NC(C)=O)C(=O)N[C@@H](Cc1ccccc1)C(=O)N[C@H](C(=O)N[C@@H](CC(N)=O)C(=O)N[C@@H](CO)C(=O)N[C@@H](Cc1ccc(O)cc1)C(=O)N[C@@H](CCCN=C(N)N)C(=O)N[C@@H](CCCCN)C(=O)N[C@H](C(=O)N[C@@H](CC(C)C)C(=O)NCC(=O)N[C@@H](CCC(N)=O)C(=O)N[C@@H](CC(C)C)C(=O)N[C@@H](CO)C(=O)N[C@@H](C)C(=O)N[C@@H](CCCN=C(N)N)C(=O)N[C@@H](CCCCN)C(=O)N[C@@H](CC(C)C)C(=O)N[C@@H](CC(C)C)C(=O)N[C@@H](CCC(N)=O)C(=O)N[C@@H](CC(=O)O)C(=O)N[C@H](C(=O)N[C@@H](CCSC)C(=O)N[C@@H](CO)C(=O)N[C@@H](CCCN=C(N)N)C(N)=O)[C@@H](C)CC)C(C)C)[C@@H](C)O` (stereo in doubt; 6) [listing 1 of 2 here], the figures for the Activity in assay [3] and in assay [4] were 374 ng/mL and 324 ng/mL, respectively.

In the case of `CC[C@H](C)[C@H](NC(=O)[C@H](C)NC(=O)[C@H](CC(=O)O)NC(=O)[C@@H](C)NC(=O)[C@@H](Cc1ccc(O)cc1)NC(C)=O)C(=O)N[C@@H](Cc1ccccc1)C(=O)N[C@H](C(=O)N[C@@H](CC(N)=O)C(=O)N[C@@H](CO)C(=O)N[C@@H](Cc1ccc(O)cc1)C(=O)N[C@@H](CCCN=C(N)N)C(=O)N[C@@H](CCCCN)C(=O)N[C@H](C(=O)N[C@@H](CC(C)C)C(=O)NCC(=O)N[C@@H](CCC(N)=O)C(=O)N[C@@H](CC(C)C)C(=O)N[C@@H](CO)C(=O)N[C@@H](C)C(=O)N[C@@H](CCCN=C(N)N)C(=O)N[C@@H](CCCCN)C(=O)N[C@@H](CC(C)C)C(=O)N[C@@H](CC(C)C)C(=O)N[C@@H](CCC(N)=O)C(=O)N[C@@H](CC(=O)O)C(=O)N[C@H](C(=O)N[C@@H](CCSC)C(=O)N[C@@H](CO)C(=O)N[C@@H](CCCN=C(N)N)C(N)=O)[C@@H](C)CC)C(C)C)[C@@H](C)O` (stereo in doubt; 6) [listing 2 of 2 here], in assay [2], the outcome was inactive.

In assay [1], `CC[C@H](C)[C@H](NC(=O)[C@H](C)NC(=O)[C@H](CC(=O)O)NC(=O)[C@@H](C)NC(=O)[C@@H](Cc1ccc(O)cc1)NC(C)=O)C(=O)N[C@@H](Cc1ccccc1)C(=O)N[C@H](C(=O)N[C@@H](CC(N)=O)C(=O)N[C@@H](CO)C(=O)N[C@@H](Cc1ccc(O)cc1)C(=O)N[C@@H](CCCN=C(N)N)C(=O)N[C@@H](CCCCN)C(=O)N[C@H](C(=O)N[C@@H](CC(C)C)C(=O)NCC(=O)N[C@@H](CCC(N)=O)C(=O)N[C@@H](CC(C)C)C(=O)N[C@@H](CO)C(=O)N[C@@H](C)C(=O)N[C@@H](CCCN=C(N)N)C(=O)N[C@@H](CCCCN)C(=O)N[C@@H](CC(C)C)C(=O)N[C@@H](CC(C)C)C(=O)N[C@@H](CCC(N)=O)C(=O)N[C@@H](CC(=O)O)C(=O)N[C@H](C(=O)N[C@@H](CCSC)C(=O)N[C@@H](CO)C(=O)N[C@@H](CCCN=C(N)N)C(N)=O)[C@@H](C)CC)C(C)C)[C@@H](C)O` (stereo in doubt; 1) displayed an Activity of 993%.

As to `CC[C@H](C)[C@H](NC(=O)[C@H](C)NC(=O)[C@H](CC(=O)O)NC(=O)[C@@H](C)NC(=O)[C@@H](Cc1ccc(O)cc1)NC(C)=O)C(=O)N[C@@H](Cc1ccccc1)C(=O)N[C@H](C(=O)N[C@@H](CC(N)=O)C(=O)N[C@@H](CO)C(=O)N[C@@H](Cc1ccc(O)cc1)C(=O)N[C@@H](CCCN=C(N)N)C(=O)N[C@@H](CCCCN)C(=O)N[C@H](C(=O)N[C@@H](CC(C)C)C(=O)NCC(=O)N[C@@H](CCC(N)=O)C(=O)N[C@@H](CC(C)C)C(=O)N[C@@H](CO)C(=O)N[C@@H](C)C(=O)N[C@@H](CCCN=C(N)N)C(=O)N[C@@H](CCCCN)C(=O)N[C@@H](CC(C)C)C(=O)N[C@@H](CC(C)C)C(=O)N[C@@H](CCC(N)=O)C(=O)N[C@@H](CC(=O)O)C(=O)N[C@H](C(=O)N[C@@H](CCSC)C(=O)N[C@@H](CO)C(=O)N[C@@H](CCCN=C(N)N)C(N)=O)[C@@H](C)CC)C(C)C)[C@@H](C)O` (stereo in doubt; 3), the Activity in assay [1] is given as 670%.

Regarding `CC[C@H](C)[C@H](NC(=O)[C@H](C)NC(=O)[C@H](CC(=O)O)NC(=O)[C@@H](C)NC(=O)[C@@H](N)Cc1ccc(O)cc1)C(=O)N[C@@H](Cc1ccccc1)C(=O)N[C@H](C(=O)N[C@@H](CC(N)=O)C(=O)N[C@@H](CO)C(=O)N[C@@H](Cc1ccc(O)cc1)C(=O)N[C@@H](CCCN=C(N)N)C(=O)N[C@@H](CCCCN)C(=O)N[C@H](C(=O)N[C@@H](CC(C)C)C(=O)NCC(=O)N[C@@H](CCC(N)=O)C(=O)N[C@@H](CC(C)C)C(=O)N[C@@H](CO)C(=O)N[C@@H](C)C(=O)N[C@@H](CCCN=C(N)N)C(=O)N[C@@H](CCCCN)C(=O)N[C@@H](CC(C)C)C(=O)N[C@@H](CC(C)C)C(=O)N[C@@H](CCC(N)=O)C(=O)N[C@@H](CC(=O)O)C(=O)N[C@H](C(=O)N[C@@H](CCSC)C(=O)N[C@@H](CO)C(=O)N[C@@H](CCCN=C(N)N)C(N)=O)[C@@H](C)CC)C(C)C)[C@@H](C)O`, the Activity in assay [1] was 5146%.
